From PubChem BioAssay
PHOSPHO1 inh – PHOSPHO1 (human) inhibition; inhibition, % at 13.3 µM; recombinant PHOSPHO1, absorbance phosphatase assay; 1.1% of 290,000 active; AID 1565; Q8TCT1; in the data active = inhibition above about 60%
Target sequence (Q8TCT1 whole entry, looked up): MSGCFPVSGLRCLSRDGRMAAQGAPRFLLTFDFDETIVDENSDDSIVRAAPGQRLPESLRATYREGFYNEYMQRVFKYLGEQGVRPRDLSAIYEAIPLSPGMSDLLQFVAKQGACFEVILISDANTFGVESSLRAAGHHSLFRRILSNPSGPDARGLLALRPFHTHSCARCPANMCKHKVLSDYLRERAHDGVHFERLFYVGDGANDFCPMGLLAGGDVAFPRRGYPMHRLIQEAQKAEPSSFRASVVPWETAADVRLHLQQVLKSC
AI-2 QS modul – modulates the Vibrio harveyi AI-2 quorum sensing system; Vibrio harveyi JMH597 AI-2 luminescence/OD600 ratio, 9 h; stronger effect = lower value; strain lacks LuxN and CqsS sensors; 0 = neutral-control median; activity change, % at 7.5 µM; 0.4% of 300,000 active; in the data active = activity change below about -75%, passing the limit was not always enough; inconclusive = no clear call, values can overlap the other calls;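 also: luminescence divided by OD600 gain over 9 h not by final OD600 alone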
HSF-1 act – increases HSF-1 driven luciferase reporter signal; NIH3T3-HGL HSF-1 luciferase reporter, MG132, 8 h; 100% = twice DMSO control signal; activation, % at 9 µM; 1.7% of 300,000 active; AID 504408;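 active = mean replicate activation of at least 50% with a set share of replicates each reaching 50%; inconclusive = only one of those two conditions met; inactive = mean below 50% and too few replicates reaching it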;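 also: 0% = median of the neutral control wells and 100% = twice that signal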
ALR inh – blocks human ALR sulfhydryl oxidase activity. P55789. purified ALR, DTT oxidation, H2O2 HRP-luminol luminescence. inhibition, % (no concentration beside the values). 3.8% of 290,000 active;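 active = mean replicate inhibition above about 79%, with every replicate also reaching it, limit read from the data; inconclusive = only one of the two criteria met; inactive = mean below limit and not every replicate reaching it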
Target sequence (P55789 whole entry, looked up): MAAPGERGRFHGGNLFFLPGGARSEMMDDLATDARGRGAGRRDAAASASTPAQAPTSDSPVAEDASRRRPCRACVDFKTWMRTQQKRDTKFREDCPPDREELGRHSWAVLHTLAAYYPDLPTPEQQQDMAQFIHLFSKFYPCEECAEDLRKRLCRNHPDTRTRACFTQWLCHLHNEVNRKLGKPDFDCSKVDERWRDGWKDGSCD
HSF1 inh – HSF1 inhibition | NIH3T3-HGL HSE-luciferase, MG132-induced, luminescence 8 h; stronger effect = lower value | activity change, negative = inhibition, % at 7.5 µM (by protocol) | 0.77% of 300,000 active;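 active = more than half of replicate wells show activity change below -50%, luminescence cut by over half; inconclusive = some wells, but at most half, below -50%; inactive = no replicate well below -50%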;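 also: luciferase reports HSF-1 transcriptional activity via heat shock element; 0% = median of DMSO wells and -100% = zero luminescence signal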
core dimer inh – HCV core protein dimerization inhibition; TR-FRET GST/Flag-core106 dimerization, 1536-well; inhibition, % at 5 µM; 0.33% of 300,000 active;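 active = inhibition above the mean of all tested compounds plus 3 SD, set per screening campaign, cut at about 45% in these data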
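Assay system: GST-tagged and Flag-tagged HCV core protein residues 1-106 / Times: compound-protein-antibody incubation 4 h at 22.5 °C / Signal: time-resolved FRET, ex 340 nm, em 617 and 671 nm / Evaluation: % inhibition based on acceptor/donor emission ratio / Benchmarks: wells lacking GST-core106 and wells with excess unlabelled core106 / Repeats: singlicate, one well per compound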
The depositor's hits bear a star; ? = inconclusive; · = no result given. In the library only some 6.8% were active in any assay of this set; here they are far more common.

SMILES	PHOSPHO1 inh	AI-2 QS modul	HSF-1 act	ALR inh	HSF1 inh	core dimer inh
Cc1cc(C(=O)CSC(C)c2nc3ccccc3c(=O)[nH]2)c(C)n1C (stereo not given)	56	12	-1	99*	1	3
Cc1cc(-c2nnc(SCC(=O)Nc3ccccc3C(F)(F)F)o2)c(C)n1-c1ccccc1	11	26	-59	·	-56*	7
COc1ccc(C2CC(c3ccc4ccccc4c3)=NN2C(=O)COC(=O)C2CCC(=O)N2)cc1 (stereo not given)	-27	25	?	·	5	12
Cc1nc(C(=O)NC2CCOCC2)sc1C1(C)CC(c2cccc([N+](=O)[O-])c2)=NO1 (stereo not given)	34	5	-8	·	4	1
N#Cc1cccc(C(c2nnnn2C2CCCC2)N2CCCCCC2)c1 (stereo not given)	62*	28	-2	-11	1	-1
COc1ccc(-c2nnc3ccc(SCC(=O)NCC4CCCO4)nn23)cc1 (stereo not given)	6	2	95*	-4	30	1
COC(=O)C(C)Sc1nnc(Cc2cc(=O)[nH]c(=O)[nH]2)n1-c1cc(C)ccc1C (stereo not given)	-2	12	1	91*	2	2
CCCOc1ccc(NC(=O)CC2C(=O)N(c3ccc(OCC)cc3)C(=S)N2C2CC2)cc1 (stereo not given)	13	21	8	-7	1	-3
C=CCn1c(SCC(N)=O)nnc1-c1ccccc1O	21	11	0	3	-5	-4
Cc1c2cnn(CC(=O)Nc3c(F)c(F)cc(F)c3F)c(=O)c2c(C)n1Cc1ccccc1F	-13	39	0	-8	-4	55*
OC(CSc1ccc(F)cc1)CN1CCN(c2ccccc2)CC1 (stereo not given)	45	21	-7	87*	-4	-1
COc1ccccc1/C=C/C(=O)Nc1nc(N)n(-c2ccccc2)n1	24	30	8	-4	0	0
O=C(Nc1cccc(Cl)c1)Nc1ccccc1C(=O)O	8	19	5	11	8	1
Cn1c(SCc2ccccc2Cl)nc2c1c(=O)[nH]c(=O)n2C	8	12	2	2	2	3
Cn1cc(CN2CCC(C(=O)N3CCCCC3)CC2)c(-c2ccccc2F)n1	28	24	-23	-3	-23	-2
NS(=O)(=O)c1ccc(NC(=S)NC2CCCCCC2)cc1	6	2	1	96*	5	-15
COc1ccc(-c2nc(CSCC(=O)NCc3ccc4c(c3)OCO4)c(C)o2)cc1OC	-37	22	-9	99*	1	-1
COC(=O)c1sc(-c2ccccc2)cc1NC(C)=O	52	2	4	2	-2	5
COc1cccc(-c2nn(-c3ccccc3)cc2/C=C(/NC(=O)c2ccccc2)C(=O)O)c1	28	30	2	5	8	4
COc1ccc(NC2CCCN(C(=O)CN3CCOC3=O)C2)cc1OC (stereo not given)	13	3	-10	100*	1	6
CC(=O)C1=C(C)NC(SCC(N)=O)=C(C#N)C1CC(C)C (stereo not given)	-3	28	-6	-10	1	-4
C(=C\c1ccccc1)/CSc1nnc(-c2ccncc2)n1Cc1ccco1	64*	16	10	43	20	24
Oc1ccc(/C=N/N2CCCCC2)c(O)c1O	18	23	4	64	-2	-2
Cc1ccc(CNC(=O)C2CCC(=O)N(CC3CCCCC3)C2)o1 (stereo not given)	36	11	0	0	-4	3
Brc1ccc(-c2noc(CCc3ccccc3)n2)cc1	·	-60	35	-1	19	-5
SMILES	PHOSPHO1 inh	AI-2 QS modul	HSF-1 act	ALR inh	HSF1 inh	core dimer inh
CCc1c(C)sc(NC(=O)c2ccco2)c1C(=O)N1CCCCC1	-22	20	-5	81*	-7	2
O=C1NC(=S)S/C1=C\c1ccc(SCc2ccco2)o1	80*	·	·	99*	·	-10
O=C(Oc1ccc(-c2cnc3ccccc3n2)cc1)c1cc([N+](=O)[O-])ccc1Cl	24	1	80*	-6	47	-1
CCn1nc(C)cc1C(=O)Sc1ccc(C)cc1	22	23	8	98*	5	6
O=C(CN1C(=O)NC2(CCCC2)C1=O)Nc1ccc(C(F)(F)F)cc1	6	-57	8	0	1	-12
COc1cc(/C=N/Nc2nncn2N)ccc1OCc1c(C)no[n+]1[O-]	33	5	41	-31	32	-2
CC(C)C(C)N(Cc1cccc(C(=O)O)c1)C(=O)c1ccc2ccccc2n1 (stereo not given)	·	12	7	-5	-3	0
CCc1ccc(NC(=O)Cn2nc(C)n3cccc3c2=O)cc1	22	4	19	-6	2	-12
CCOC(=O)c1ccc(S(=O)(=O)N2CC(=O)Nc3ccccc32)cc1	6	16	-3	99*	2	16
CN(C)c1ccc(O)c2c1CC1CC3[C@@H](N(C)C)C(=O)C(C(N)=O)=C(O)[C@]3(O)C(=O)C1=C2O (stereo not given in full)	18	-87*	-7	·	3	5
CC(SCC(=O)Nc1ccccc1)c1nc2ccccc2c(=O)[nH]1 (stereo not given)	43	7	-6	-21	-9	-3
Cc1cc(C(=O)NC2CCCc3c2cnn3-c2ccc(C)c(C)c2)no1 (stereo not given)	33	14	8	89*	7	8
COc1ccc(NS(=O)(=O)c2ccc(Oc3cccc(C(=O)O)c3)cc2)cc1	-11	25	1	-3	10	3
O=C(/C=C/c1ccccc1[N+](=O)[O-])Nc1cccnc1	-1	20	25	·	19	0
CC(=O)OCCCNc1cc(Sc2ccc(C)cc2)c2nonc2c1[N+](=O)[O-]	14	30	-84	41	-80*	-4
CCn1cc(C(=O)OCC(=O)Nc2c(C)cccc2C)c(=O)c2ccc(C)nc21	16	13	30	33	6	1
CC(=O)C1=C(C)NC(SCC(=O)c2ccc(Cl)cc2)=C(C#N)C1CC(C)C (stereo not given)	87*	16	7	-30	12	3
Cc1cc([N+](=O)[O-])nn1CC(=O)NNC(=S)Nc1ccc(Cl)cc1	93*	26	4	?	14	-4
CC1(C)Cc2nc(-c3ccccc3)nc(NNC(=O)c3ccco3)c2CO1	16	9	8	97*	1	-3
OC(CNCc1ccco1)Cn1c2ccc(Br)cc2c2cc(Br)ccc21 (stereo not given)	-2	23	61*	-5	23	-3
CCc1nnc(NC(=O)C2CCC(CNc3c(N4CCC(C)CC4)c(=O)c3=O)CC2)s1 (stereo not given)	23	30	-16	-6	-4	-2
CC(=O)Oc1ccc(-c2ccc(C(=O)OCC(=O)N(C)CC(=O)Nc3ccccc3Cl)cc2)cc1	51	22	5	3	3	0
Cc1ccc(NC(NC(=O)c2ccccn2)C(Cl)(Cl)Cl)cc1 (stereo not given)	11	13	-16	99*	-7	-13
COc1ccc(/C=C(\NC(=O)c2ccccc2)C(=O)N/N=C/c2sccc2C)cc1	8	24	97*	-1	57	19
S=C(NCCc1ccccn1)Nc1ccccc1Cl	21	17	14	94*	-6	-7
